ERAP1 HTS inh: ERAP1 (human) enzyme inhibition. Q9NZ08. recombinant ERAP1, Leu-AMC fluorescence, 60 min. inhibition, % at 10.7 µM. 340,000 tested, 0.15% active;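 active = mean replicate inhibition of at least 30%, or all replicates individually reaching that 30% level; inactive = mean below 30% and not every replicate reaching it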;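 note: 0% = neutral control wells and 100% = L-leucinethiol positive control wells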
S100A4 inh HTS: inhibitors of human S100A4 binding to myosin IIA peptide | P26447 | S100A4/TAMRA-MyoIIA peptide fluorescence polarization | inhibition, % at 10.7 µM | 360,000 tested, 0.14% active | AID 652163;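 active = mean inhibition of at least 70% across replicates, with every replicate also reaching that level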
Target sequence (P26447 whole entry, looked up): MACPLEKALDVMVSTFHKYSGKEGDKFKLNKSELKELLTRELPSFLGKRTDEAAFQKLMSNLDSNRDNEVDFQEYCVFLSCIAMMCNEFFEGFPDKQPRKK
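Test system: S100A4 monomer protein. Medium: HEPES buffer with Ca2+, pH 7.2. Reagent: fluorescent myosin IIA peptide, 5 nM. Compound dosing: single-point compound testing. Timing: 5 min between mix addition and reading. Benchmarks: DMSO neutral and TFP positive wells.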
ARNT-TACC3 inh: disruptors of human ARNT/TACC3 interaction; AlphaScreen His-ARNT PAS-B/GST-TACC3 binding, luminescence; TACC3 fragment carries E629A point mutation; inhibition, % at 9.99 µM; AID 623870; 390,000 tested, 0.66% active; Q9Y6A5;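 active = mean inhibition of replicates at least 50% and at least half of replicates each reaching 50%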;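 note: 0% = complete ARNT plus TACC3 wells and 100% = ARNT alone without TACC3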
Ecoli rRNA inh: inhibits bacterial ribosomal RNA function over humanized ribosomes. E. coli WT GFP vs humanized-ribosome RFP mutants, fluorescence, 24 h; stronger effect = lower value; DMSO median 0, no signal -100. GFP signal change (wild-type ribosome), % (no concentration beside the values). 350,000 tested, 1.6% active;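 active = significant combined selectivity score with lowered wild-type GFP, culture density cut under 30%, mutant RFP and density less affected; inactive = any of these conditions unmet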
PGC1a acetyl inh: modulators of PGC1a acetylation; U2OS PGC1a acetylation, AlphaScreen anti-acetyl-lysine; with virally co-expressed GCN5 acetyltransferase; 350,000 tested, 0.17% active; inhibition, % at 15.6 µM;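 active = every replicate shows inhibition of at least 40%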;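 note: 0% = neutral control wells and 100% = positive control wells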
Casp6 inh: inhibitors of human caspase-6 | P55212 | purified caspase-6, Z-VEID-R110 cleavage fluorescence | inhibition, % at 12.5 µM | 350,000 tested, 0.53% active | AID 686996;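 active = mean inhibition across replicates at least about 35%, with every replicate also reaching that limit, limit read from the data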;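 note: 0% = median of neutral control wells and 100% = no fluorescence left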
Target sequence (P55212 24-179 limits assumed): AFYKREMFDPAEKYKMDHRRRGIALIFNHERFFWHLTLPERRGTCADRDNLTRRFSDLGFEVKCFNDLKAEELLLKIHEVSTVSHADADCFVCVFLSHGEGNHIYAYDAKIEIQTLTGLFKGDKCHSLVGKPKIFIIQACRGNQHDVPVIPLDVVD
Target sequence (P55212 194-293 limits assumed): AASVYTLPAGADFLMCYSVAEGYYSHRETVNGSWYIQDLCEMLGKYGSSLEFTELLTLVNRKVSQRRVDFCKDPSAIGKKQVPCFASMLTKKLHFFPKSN
Active calls of the source: *; nt = not tested or not shown. Compounds with a hit are over-represented: about 2.4% of the library has one in this group of screens.

SMILES | ERAP1 HTS inh | S100A4 inh HTS | ARNT-TACC3 inh | Ecoli rRNA inh | PGC1a acetyl inh | Casp6 inh
CCCOc1ccc(CSc2nc3ccccc3[nH]2)cc1 | nt | nt | -3 | nt | 12 | nt
N#Cc1c(-c2ccccc2)nc(SCC(=O)N(c2ccccc2)c2ccccc2)[nH]c1=O | 1 | -4 | -6 | -49* | 14 | 3
COc1cccc(N2CCN(C(=O)c3ccc(CS(=O)Cc4ccccc4Cl)o3)CC2)c1 (stereo unspecified) | 1 | -9 | 6 | -31* | -3 | -1
C[C@]12CCCC(=O)N1CCc1c2[nH]c2ccccc12 | 0 | 12 | 0 | nt | 6 | -2
CCOC(=O)C1(Cc2cccc(Cl)c2)CCCN(C(=O)c2cccnc2)C1 (stereo unspecified) | -1 | 2 | 3 | -10 | 97* | 1
O=S1(=O)N=C(N(CCO)/N=C/c2ccncc2)c2ccccc21 | -8 | 2 | 72* | -2 | 3 | -3
CC(C)c1ccc(/C=C/C(=O)N2CCCCCC2)cc1 | 2 | 0 | 0 | -26* | nt | 2
CN1/C(=C/c2cccc[n+]2CCO)Sc2ccccc21 | 13 | -6 | 0 | 5 | nt | -1
CN(C)CCCNC(=O)C[C@H]1CC[C@H]2[C@@H](COc3ccc(NC(=O)CN(C)C)cc3C(=O)N2C)O1 | nt | nt | nt | 10 | nt | nt
Cc1nn2c(=S)[nH]nc2[nH]c1=O | -2 | -13 | -1 | 14 | -1 | 6
O=C(NC1CCCC1)[C@@H]1[C@@H](CO)[C@@H]2Cn3c(ccc(-c4cccnc4)c3=O)[C@H]1N2CCc1ccccc1 | 0 | -42 | -1 | -6 | nt | 2
CO[C@H]1CN(C)C(=O)c2cc(NC(C)=O)ccc2OC[C@@H](C)N(CCC(F)(F)F)C[C@H]1C | -3 | 2 | -15 | 3 | 1 | 4
N#C/C(=C\c1cccc(Oc2ccccc2)c1)C(=O)N1CCOCC1 | -3 | 0 | -2 | -25* | 1 | 0
Cc1noc(C)c1NC(=O)N(C)C[C@H]1Oc2ccc(NC(=O)Nc3cccc4ccccc34)cc2CC(=O)N([C@H](C)CO)C[C@H]1C | 0 | -10 | nt | 2 | 8 | -1
CCC1(C)Cc2c(C#N)c(SC)nc(N3CCOCC3)c2CO1 (stereo unspecified) | -2 | 2 | nt | -40* | -6 | 7
CC1(C)Cc2c(sc(NC(=O)c3ccco3)c2C(=O)O)CO1 | 3 | 4 | -1 | -6 | 2 | 37*
O=S(=O)(Nc1ccccc1Cl)c1ccc(-c2ccccn2)s1 | 3 | -1 | -2 | -37* | -9 | 0
S=c1[nH]c2ccc(Cl)cc2[nH]1 | nt | nt | 5 | nt | 10 | nt
CCOc1cc(/C=N/NC(=O)c2ccc(-c3csc(Nc4ccc(C)cc4)n3)cc2)ccc1OCC(=O)O | 1 | 0 | 5 | -30 | -6 | 50*
CCN(C(=O)COC(=O)c1oc2ccccc2c1C)c1c(N)n(Cc2ccccc2)c(=O)[nH]c1=O | -2 | 3 | -1 | 3 | 0 | 54*
S=c1[nH]nc(SCc2ccccc2)c2[nH]cnc12 | 1 | 3 | 9 | -17* | 0 | 4
CC(C)(C)C(=O)c1c(N)[nH]c(C(=O)c2ccccc2)c1-c1ccc(Cl)cc1Cl | 0 | -18 | nt | -30* | nt | 0
CCC(=O)N1[C@@H]2c3ccc(C4=CCCC4)c(=O)n3C[C@@H]2[C@@H](CO)[C@@H]1C(=O)Nc1ccccc1 | 1 | -12 | 6 | 5 | nt | -2
CCC(=O)N1CC2(C1)[C@@H](c1ccc(-c3ccc(F)cc3)cc1)[C@@H](CO)N2S(C)(=O)=O | 3 | -26 | nt | 1 | 5 | 0
COc1ccc2c3c(n(C)c2c1)[C@@H](CO)NCC31CN(C(=O)c2ccccc2)C1 | nt | nt | nt | 2 | 2 | nt
SMILES | ERAP1 HTS inh | S100A4 inh HTS | ARNT-TACC3 inh | Ecoli rRNA inh | PGC1a acetyl inh | Casp6 inh
C[C@@H]1CN([C@H](C)CO)S(=O)(=O)c2ccc(C#CCN(C)C)cc2O[C@H]1CN(C)C | -1 | 6 | -2 | 2 | 2 | 1
COC(=O)C[C@H]1C[C@@H]2c3cc(NC(=O)Nc4ccccc4F)ccc3O[C@@H]2[C@H](CO)O1 | -2 | -13 | 2 | -3 | 9 | -6
COCC#Cc1ccc([C@@H]2[C@@H](CO)N3C(=O)CN(C(=O)C4CCC4)C[C@@H]23)cc1 | 0 | 2 | nt | 3 | 2 | 1
Cc1cccc(N2C(=O)C(O)=C(C(=O)c3cccs3)C2c2cccc(Oc3ccccc3)c2)n1 (stereo unspecified) | -3 | 0 | 0 | nt | nt | 9
CCCCNC(=S)N1CCN(CC)CC1 | 7 | 4 | -17 | 7 | -9 | 45*
Cn1cnc(C(=O)NCc2ccccc2)c1C(=O)NCc1ccccc1 | nt | 9 | 3 | -32* | -34 | 2
COC(=O)c1ccccc1NC(=O)c1cc(-c2cccs2)on1 | 1 | 0 | -4 | 17 | 1 | 2
Cc1cccc(OCCN2C(=O)C(=O)c3cc(C)ccc32)c1 | 6 | 3 | 27 | -45 | 5 | 8
Cn1c(CSCCOc2ccccc2)n[nH]c1=S | nt | -1 | 10 | nt | nt | 45*
O=C(CN1CCN(c2ncccn2)CC1)N(Cc1ccccc1)c1ccc(F)cc1 | -5 | 3 | -1 | -35* | 3 | 2
COc1ccc(S(=O)(=O)Nc2ccc3c(c2)C(=O)N([C@@H](C)CO)C[C@@H](C)[C@H](CN(C)C(=O)Nc2ccccc2)OCCCC[C@@H](C)O3)cc1 | 1 | 103* | 39 | -2 | -9 | -3
O=S1(=O)CC(N2CCN(Cc3ccccc3F)CC2)CN1Cc1cn(Cc2ccc(Cl)cc2)nn1 (stereo unspecified) | nt | -3 | nt | -19* | nt | 0
Cc1ccc(-n2[nH]c(C)c(C=Nc3cc(C)ccn3)c2=O)cc1 | nt | nt | nt | nt | 4 | nt
COc1ccc(S(=O)(=O)Nc2ccc3c(c2)C(=O)N([C@@H](C)CO)C[C@@H](C)[C@@H](CN(C)Cc2ccc(C(=O)O)cc2)OCCCC[C@H](C)O3)cc1 | -7 | 2 | 11 | -1 | 26 | -2
COc1ccccc1NS(=O)(=O)c1cccc(C(=O)N/N=C/c2ccc(OCC(=O)O)cc2)c1 | 1 | -4 | -2 | 4 | nt | 22
COc1ccccc1Cc1c(-c2ccc(OC)c(OC)c2)nc2ccc(Br)cn12 | nt | -16 | nt | -4 | -2 | 7
N#C[C@@H]1[C@H](c2ccccc2)[C@@H](CO)N1C(=O)Nc1cccc(F)c1 | 0 | -21 | -12 | 4 | -8 | 0
O=[N+]([O-])c1ccccc1C(=Nc1ccccc1)c1c(O)cc(O)cc1O | -3 | -4 | nt | -21* | 10 | 3

Screening data deposited in PubChem BioAssay by Broad Institute.
